# A selection follows.
# Apaf1 activ: human Apaf-1 activation; 330,000 compounds, 0.31% hits; Apaf-1 apoptosome caspase-3 activation, DEVD-Rh110 fluorescence; hits give low values; AID 489031; activity change, negative = activation, % at 20 µM;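 active = activity change at or below -40% at 20 µM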
# Target sequence (O14727 whole entry, looked up): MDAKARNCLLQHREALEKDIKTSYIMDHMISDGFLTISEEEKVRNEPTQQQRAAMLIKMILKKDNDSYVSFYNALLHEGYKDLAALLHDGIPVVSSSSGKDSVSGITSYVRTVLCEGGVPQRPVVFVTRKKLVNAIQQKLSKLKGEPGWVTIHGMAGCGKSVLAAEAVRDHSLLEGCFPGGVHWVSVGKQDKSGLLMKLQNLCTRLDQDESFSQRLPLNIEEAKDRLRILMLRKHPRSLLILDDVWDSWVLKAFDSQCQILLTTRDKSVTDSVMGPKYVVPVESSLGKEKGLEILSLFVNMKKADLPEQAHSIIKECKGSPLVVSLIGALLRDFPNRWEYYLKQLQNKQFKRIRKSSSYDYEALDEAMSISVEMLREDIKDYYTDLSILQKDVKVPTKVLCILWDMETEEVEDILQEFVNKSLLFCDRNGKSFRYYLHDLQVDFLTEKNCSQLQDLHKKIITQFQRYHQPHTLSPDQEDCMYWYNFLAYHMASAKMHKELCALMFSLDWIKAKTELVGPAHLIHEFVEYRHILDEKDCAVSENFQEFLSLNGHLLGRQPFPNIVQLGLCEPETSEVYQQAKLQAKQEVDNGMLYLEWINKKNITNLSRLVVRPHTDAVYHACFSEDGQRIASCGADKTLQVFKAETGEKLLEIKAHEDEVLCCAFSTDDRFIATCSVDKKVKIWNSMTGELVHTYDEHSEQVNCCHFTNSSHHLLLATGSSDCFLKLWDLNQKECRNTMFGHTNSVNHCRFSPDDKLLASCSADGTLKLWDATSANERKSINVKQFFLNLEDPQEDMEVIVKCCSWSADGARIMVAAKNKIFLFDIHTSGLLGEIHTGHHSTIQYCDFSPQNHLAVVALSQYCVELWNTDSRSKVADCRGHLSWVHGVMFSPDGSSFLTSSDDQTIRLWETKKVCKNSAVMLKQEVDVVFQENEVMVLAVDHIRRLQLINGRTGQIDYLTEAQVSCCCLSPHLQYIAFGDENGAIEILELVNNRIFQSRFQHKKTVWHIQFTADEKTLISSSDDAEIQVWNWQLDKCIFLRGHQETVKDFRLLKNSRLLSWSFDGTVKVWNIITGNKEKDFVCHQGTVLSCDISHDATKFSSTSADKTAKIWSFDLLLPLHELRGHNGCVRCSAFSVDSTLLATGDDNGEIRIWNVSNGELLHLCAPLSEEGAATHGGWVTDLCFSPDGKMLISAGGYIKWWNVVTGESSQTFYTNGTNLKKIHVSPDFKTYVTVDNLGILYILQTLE
#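 system = biochemical Apaf-1 apoptosome reconstitution | buffer or medium = 20 mM HEPES pH 7.5 with CHAPS, BSA | also added = dATP and cytochrome c as apoptosome triggers, (Z-DEVD)2-Rh110 substrate | incubation = 30 min compound preincubation and 50 min reaction, both room temperature | measured by = fluorescence, 540 nm emission, 480 nm excitation | read-out basis = Caspase-3 cleavage activity downstream of Apaf-1 activation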
# Rh110 interf act: Rh110 signal interference in Apaf-1 activator counter-screen. fluorescence interference (activity change), % at 20 µM, hits read low. shares compounds with Apaf1 activ. 980 tested, under 10 active. Rh110 fluorescence interference, quenched caspase reaction, Ex480/Em540. AID 504616;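 active = mean activity change at or below -40% when tested at 20 µM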
# Apaf-1 act conf: confirmation of human Apaf-1 activators; shares compounds with Apaf1 activ; reconstituted apoptosome caspase-3 activity, DEVD-Rh110 fluorescence; hits give low values; activity change, negative = activation, % at 20 µM; 980 compounds, 5% hits; AID 504617;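 active = mean activity change at or below -40%, meaning activation of 40% or more, at 20 µM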
# Fluor interf act: counter-screen for Apaf-1 activators: fluorescence interference, dose response; EC50, µM; fluorescence interference counterscreen, Apaf-1 activator assay; shares compounds with Apaf1 activ; 55 tested, under 10 active; call rule not given here
# Starred values were filed as active, the others as inactive; . = no result given.
SMILES,Apaf1 activ,Rh110 interf act,Apaf-1 act conf,others
N#Cc1nc(-c2ccco2)oc1N1CCc2ccccc2C1,51.7,.,.,
CCn1cc(C(=O)Nc2ccc(NC(=O)c3ccco3)cc2)c(=O)c2ccc(C)nc21,-58.8*,-8.1,-3.6,
CC(=O)N1CCOc2ccc(S(=O)(=O)N(C)c3ccc(C)cc3)cc21,40.5,.,.,
CC1(C)CC(=O)C(C=Nc2ccc(O)c(N=CC3=C(O)CC(C)(C)CC3=O)c2)=C(O)C1,46.8,.,.,
COc1ccc(C2CC(=O)c3cnc(NC(=O)c4ccco4)nc3C2)cc1 (centres undefined),-138.6*,-7.0,6.4,
O=C1O/C(=C\C(=O)N2CCOCC2)c2ccccc21,-141.0*,2.1,0.3,
COC1=C(Nc2ccccc2OC)C(=O)c2ccccc2C1=O,54.5,.,.,
CCOc1ccc(C(=O)/C=C/Nc2ccc(S(=O)(=O)N=C(N)N)cc2)cc1,-159.8*,0.9,-74.0*,Fluor interf act=>100
C#CCOCCOCCOCCNc1nc(N2CCN(C(=O)[C@H]([C@@H](C)CC)n3cc(CCCCN)nn3)CC2)nc(N2CCN(C(=O)[C@H]([C@@H](C)CC)n3cc(CCCN=C(N)N)nn3)CC2)n1,46.0,.,.,
COc1cc(NCc2ccccc2)c2ncn(Cc3ccccc3)c2c1,49.5,.,.,
COc1ccc(NC(=S)Nc2cccc3cnccc23)cc1,95.4,.,.,
COc1cc(/C=N/NC(=O)c2ccncc2)ccc1OCC(=O)Nc1cccc([N+](=O)[O-])c1,-125.3*,-2.2,-23.7,
Nc1nc(SCC(=O)Nc2cc(-c3ccccc3)nn2-c2ccccc2)n[nH]1,-41.2*,7.5,4.7,
O=C(Nc1ccc2nc(-c3ccco3)c(-c3ccco3)nc2c1)N1CCCCCC1,57.3,.,.,
COc1ccc(/C=C/C(=O)OCC(=O)N2CCCC2)c(OC)c1,-40.5*,7.3,14.9,
Cc1cccc(/C=N/Nc2cc(N3CCOCC3)nc(N3CCOCC3)n2)c1,67.6,.,.,
ONc1cccnc1-n1nc(C(F)(F)F)cc1C(F)(F)F,47.3,.,.,
CCOc1ccc2noc3c2c1C(=O)c1ccccc1-3,76.0,.,.,Fluor interf act=13.7*
O=C(c1ccc2nc(-c3ccco3)c(-c3ccco3)nc2c1)N1CCN(c2ncccn2)CC1,57.5,.,.,
Cc1cc(C)n(CC(C)C(=O)O)n1 (centres undefined),-165.2*,0.1,-103.9*,Fluor interf act=>100
CC(=O)N1CCN(C(=S)NC(=O)C23CC4CC(CC(C4)C2)C3)CC1,47.5,.,.,
C=C(C)C(=O)Nc1cccc(C2=NOC3(C2)C[C@@H](C(N)=O)N(C(=O)C(=C)C)C3)c1 (some centres undefined),-291.0*,1.1,-132.6*,Fluor interf act=>100
CC1CC(C)(C)CC2(C1)NC(=O)N(CC(=O)Nc1ccc3[nH]c(=O)[nH]c3c1)C2=O (centres undefined),44.3,.,.,
Cc1onc(-c2ccccc2Cl)c1C(=O)N[C@@H]1C(=O)N2[C@@H]1SC(C)(C)[C@@H]2C(=O)O,-1.6,.,.,
c1coc(-c2nnc(-c3ccco3)nn2)c1,84.3,.,.,
SMILES,Apaf1 activ,Rh110 interf act,Apaf-1 act conf,others
O=C1C2=C(c3ccccc31)[N+](=O)[C@@H]1CCCC[C@@H]1N2[O-],74.5,.,.,
O=C(CCC1N=C2c3ccccc3N=C(SCc3ccc(Cl)cc3)N2C1=O)NCc1ccco1 (centres undefined),40.8,.,.,
CCCCCc1ccc(OCCCC[n+]2ccccc2)c(CCCCC)c1,58.8,.,.,
O=C(NC(=S)Nn1cnc2c(cnn2-c2ccccc2)c1=O)c1ccc(Oc2ccccc2)cc1,40.7,.,.,
COc1ccc(OC)c(NC(=S)N2CCN(C/C=C/c3ccccc3)CC2)c1,-300.0*,9.5,12.9,
Cc1cccc(C(=O)N/C(=C\c2ccco2)C(=O)N2CCCC2)c1,-134.2*,0.8,4.2,
COCc1cc(=O)[nH]c(Sc2c(-c3ccccc3)c3ccc(Cl)cc3[nH]c2=O)n1,-49.5*,10.1,10.9,
O=C1c2[nH]nc(-c3ccccc3O)c2C(c2cccc(Cl)c2)N1Cc1ccco1 (centres undefined),42.0,.,.,
O=C1CCC(C(=O)OCC(=O)N2N=C3/C(=C/c4ccccc4)CCCC3C2c2ccccc2)N1 (centres undefined),43.5,.,.,
COCc1ccc(C(=O)N2CCCC(Nc3ccc(C(C)C)cc3)C2)o1 (centres undefined),-107.3*,-3.5,10.1,
O=[N+]([O-])c1cccc(C2(O)COc3ccccc3O2)c1 (centres undefined),-83.5*,5.1,11.3,
COC(=O)c1ccccc1-c1ccc(/C=C2\C(=O)N(c3ccccc3)N=C2c2ccccc2)o1,62.3,.,.,Fluor interf act=>100
C=CCNC(C(=O)Nc1cccc(OC)c1)c1ccccc1 (centres undefined),42.9,.,.,
CC(C)[n+]1ccn(C2=C([O-])c3ccccc3C(=O)/C2=N\S(=O)(=O)c2ccccc2)c1,46.2,.,.,
Cc1ccc(C(=O)NC(=S)Nc2cccc3nsnc23)cc1,58.9,.,.,
COc1cc(-c2ccc(Nc3ccccc3C(=O)O)c(OC)c2)ccc1Nc1ccccc1C(=O)O,47.8,.,.,
NC1=NC[C@H](Cc2ccc(O)cc2)N1CCC12CC3CC(CC(C3)C1)C2,49.4,.,.,
COC(=O)c1ccccc1S(=O)(=O)N1CCC(C(=O)N2CCC2)CC1,55.4,.,.,
COC(=O)c1c(NC(=O)c2nc3ccccc3s2)sc2c1CC(C)(C)NC2(C)C,58.2,.,.,
N[C@@H](Cc1cc(I)c(Oc2ccc(O)c(I)c2)c(I)c1)C(=O)O,4.0,.,.,
O=C1NC(=O)[C@@H]2C3c4ccccc4C=CN3[C@H](C(=O)c3cccs3)[C@H]12 (some centres undefined),47.4,.,.,
COc1ccc(C(=O)Nc2ccc(C(=O)c3ccccc3)cc2)cc1,-385.4*,-2.3,2.2,
S=C(Nc1ccc2nsnc2c1)N1CCCC1,98.4,.,.,
CCN1CCN(S(=O)(=O)c2ccc(Cl)c(C(=O)N(C)Cc3cccs3)c2)CC1,57.8,.,.,
O=S1(=O)N=C(Nc2ccc(S(=O)(=O)N3CCCCC3)cc2)c2ccccc21,-44.4*,-2.9,8.6,
SMILES,Apaf1 activ,Rh110 interf act,Apaf-1 act conf,others
Cc1[nH]c2ccc(C(=O)NCC(C)(C)N3CCOCC3)cc2c1C,-519.3*,0.3,7.7,
Nc1c(C(=O)NCc2ccc(F)cc2)c2nc3ccccc3nc2n1CCCN1CCOCC1,59.2,.,.,
Cc1cc(C)nc(/N=c2/ssnc2Cl)c1,71.1,.,.,
CCN(CC)CCNC(=O)c1ccc(NC(=O)c2cn(-c3ccc(F)cc3)nc2-c2cccc(OC)c2)cc1,45.1,.,.,
CC/C(=C(\c1ccc(O)cc1)c1ccc(OCCN(C)C)cc1)c1ccccc1,65.3,.,.,
CCCOc1ccc(N)cc1N,91.0,.,.,
COC(=O)c1sccc1NC(=O)c1c(C)noc1C,-653.9*,10.0,5.1,
CCOc1ccc(C(=O)C(C)=O)c(OCC)c1,-43.8*,1.0,10.0,
COc1ccc(C(CNC(=O)c2cccn2C)N2CCOCC2)cc1 (centres undefined),47.1,.,.,

# Screens (PubChem BioAssay)
